The source made the active and inactive calls. The rule behind the calls is not given here.
Legend:
REH [1] = assay: Induction of apoptosis in human REH cells assessed as induction of ROS production at 1 uM after 60 mins by flow cytometric analysis (reference value: 0.09 %); assay type: functional
REH [2] = assay: Induction of apoptosis in human REH cells assessed as induction of ROS production at 500 nM after 10 mins by flow cytometric analysis (reference value: 0.33 %); assay type: functional
REH [3] = assay: Induction of apoptosis in human REH cells assessed as induction of ROS production at 1 uM after 10 mins by flow cytometric analysis (reference value: 0.33 %); assay type: functional
REH [4] = assay: Induction of apoptosis in human REH cells assessed as induction of ROS production at 5 uM after 10 mins by flow cytometric analysis (reference value: 0.33 %); assay type: functional
REH [5] = assay: Induction of apoptosis in human REH cells assessed as induction of ROS production at 10 uM after 10 mins by flow cytometric analysis (reference value: 0.33 %); assay type: functional
REH [6] = assay: Induction of apoptosis in human REH cells assessed as PARP cleavage after 48 hrs by Western blot analysis; assay type: functional, cell-based
In short: (§1)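 Reh cell lysates were prepared after 48 h treatment at 500 nM and 1 µM, with DMSO-treated cells as control. Western blotting used primary antibodies against KU70, PARP1, caspase 3, BID, caspase 9, FAS and caspase 8, with tubulin also probed.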

REH [7] = assay: Induction of apoptosis in human REH cells assessed as caspase 3 cleavage after 48 hrs by Western blot analysis; assay type: functional, cell-based; in short: as §1
REH [8] = assay: Induction of apoptosis in human REH cells assessed as reduction of BID at 1 uM after 48 hrs by Western blot analysis; assay type: functional, cell-based; in short: as §1
REH [9] = assay: Induction of apoptosis in human REH cells assessed as change in caspase 9 expression at 1 uM after 48 hrs by Western blot analysis; assay type: functional, cell-based; in short: as §1
[10] = Growth inhibition of human NSCLC cells; assay type: functional
[11] = Growth inhibition of human CNS cancer cells; assay type: functional; settings: Cancer cell lines
[12] = Growth inhibition of human Ovarian cancer cells; assay type: functional; settings: Cancer cell lines
[13] = Growth inhibition of human Renal cancer cells; assay type: functional; settings: Cancer cell lines
[14] = Growth inhibition of human Breast cancer cells; assay type: functional; settings: Cancer cell lines
REH [15] = assay: Cytotoxicity against human REH cells assessed as reduction in cell viability after 24 to 72 hrs by trypan blue exclusion assay; assay type: functional, cell-based
In short: (§2)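 Reh, K562 and Nalm6 leukemic cells were treated with 10, 50, 100 and 250 µM or with 0.1, 0.5, 1, 5 and 10 µM (compounds dissolved in DMSO). Viability was scored by trypan blue after 24, 48 and 72 h. DMSO-treated cells served as vehicle control.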

K562 = assay: Cytotoxicity against human K562 cells assessed as reduction in cell viability after 24 to 72 hrs by trypan blue exclusion assay; assay type: functional, cell-based; in short: as §2
NALM-6 = assay: Cytotoxicity against human NALM6 cells assessed as reduction in cell viability after 24 to 72 hrs by trypan blue exclusion assay; assay type: functional, cell-based; in short: as §2
REH [16] = assay: Cytotoxicity against human REH cells assessed as reduction in cell viability at 0.1 to 10 uM by trypan blue exclusion assay; assay type: functional, cell-based; settings: TDE = time-dependent effect; in short: as §2
REH [17] = assay: Cytotoxicity against human REH cells assessed as reduction in cell viability at 5 to 10 uM after 48 to 72 hrs by MTT assay; assay type: functional, cell-based
In short: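 MTT viability read-out in leukemic cells treated with 10, 50, 100 and 250 µM or with 0.1, 0.5, 1, 5 and 10 µM. Cells harvested after 48 and 72 h. Compounds dissolved in DMSO.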

REH [18] = assay: Cytotoxicity against human REH cells assessed as induction of cell death at 3 uM after 24 to 72 hrs by live-dead cell assay; assay type: functional, cell-based; settings: in the assay text read “24 to 48 hrs” for “24 to 72 hrs”
In short: (§3)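 Reh leukemic and 293T human kidney epithelial cells were treated at 3 µM and compared by live-dead cell assay at 24 and 48 h.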

HEK293 [19] = assay: Cytotoxicity against HEK293 cells assessed as induction of cell death at 3 uM after 24 to 72 hrs by live-dead cell assay; assay type: cell-based; settings: human, hek293, 3 µM; in the assay text read “24 to 48 hrs” for “24 to 72 hrs”; in short: as §3
REH [20] = assay: Cytotoxicity against human REH cells assessed as reduction in cell viability at 3 uM after 24 to 72 hrs by trypan blue exclusion assay; assay type: functional, cell-based
HEK293 [21] = assay: Cytotoxicity against HEK293 cells assessed as reduction in cell viability at 3 uM after 24 to 72 hrs by trypan blue exclusion assay; assay type: cell-based; settings: human, hek293, 3 µM
REH [22] = assay: Cell cycle arrest in human REH cells assessed as accumulation at subG1 phase after 48 hrs using propidium iodide by FACS analysis; assay type: functional, cell-based
In short: (§4)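 Reh and Nalm6 cells exposed 48 h to 0.1, 0.5, 1 and 5 µM, harvested, stained with propidium iodide and analysed by flow cytometry. Gated fractions were sub G1, G1, S and G2. DMSO-treated cells served as vehicle control. Three independent experiments for Reh and two for Nalm6.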

REH [23] = assay: Cell cycle arrest in human REH cells assessed as reduction of cells in S phase after 48 hrs using propidium iodide by FACS analysis; assay type: functional, cell-based; in short: as §4
[24] = Cell cycle arrest in human NALM6 cells assessed as reduction of cells in G2/M phase after 48 hrs using propidium iodide by FACS analysis; assay type: functional, cell-based; settings: NALM-6; in short: as §4
[25] = Cell cycle arrest in human NALM6 cells assessed as reduction of cells in G1 phase after 48 hrs using propidium iodide by FACS analysis; assay type: functional, cell-based; settings: NALM-6; in short: as §4
[26] = Cell cycle arrest in human NALM6 cells assessed as reduction of cells in S phase after 48 hrs using propidium iodide by FACS analysis; assay type: functional, cell-based; settings: NALM-6; in short: as §4
REH [27] = assay: Induction of apoptosis in human REH cells assessed as early apoptotic cells at 1 uM after 48 hrs using annexin-v-FITC/propidium iodide by FACS analysis (reference value: 6.05 %); assay type: functional
REH [28] = assay: Induction of apoptosis in human REH cells assessed as viable cells at 1 uM after 48 hrs using annexin-v-FITC/propidium iodide by FACS analysis (reference value: 88.41 %); assay type: functional; settings: read-out: Activity
REH [29] = assay: Induction of apoptosis in human REH cells assessed as loss of mitochondrial membrane potential at 1 uM after 48 hrs using Jc-1 staining by flow cytometric analysis; assay type: functional, cell-based
In short: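 Mitochondrial membrane potential in Reh cells after 48 h at 0.1, 0.5, 1 and 5 µM. Cells stained with JC-1 and analysed by flow cytometry as the ratio of red (aggregate) to green (monomer) fluorescent cells. 2,4-DNP-treated cells served as positive control.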

REH [30] = assay: Induction of apoptosis in human REH cells assessed as induction of ROS production at 1 uM after 15 mins by flow cytometric analysis (reference value: 0.09 %); assay type: functional
REH [31] = assay: Induction of apoptosis in human REH cells assessed as induction of ROS production at 1 uM after 30 mins by flow cytometric analysis (reference value: 0.09 %); assay type: functional
REH [32] = assay: Induction of apoptosis in human REH cells assessed as dead cells at 1 uM after 48 hrs using annexin-v-FITC/propidium iodide by FACS analysis (reference value: 0.03 %)

`O=Cc1c(-c2ccc(Br)cc2)nc2sc(Cc3ccccc3)nn12` showed an Activity (REH [1]) of 0.12%, an Activity (REH [2]) of 0.86% and an Activity (REH [3]) of 0.28%. The Activity (REH [4]) was 0.62%, the Activity (REH [5]) was 0.41% and the Activity (REH [6]) was “Dose-dependent effect”. The Activity (REH [7]) was “Dose-dependent effect”, the Activity (REH [8]) was “Active” and the Activity (REH [9]) was “inactive”. For the same compound, the GI50 [10] was 4.2 µM, the LC50 (concentration killing 50% of cells) [10] was 95.5 µM and the TGI [10] was 30.2 µM. The GI50 [11] was 2.2 µM, the LC50 [11] was 64.6 µM and the TGI [11] was 7.4 µM. The GI50 [12] was 4.2 µM, the TGI [12] was 41.7 µM and the GI50 [13] was 3.2 µM. For the same compound, the LC50 [13] was 93.3 µM, the TGI [13] was 20 µM and the GI50 [14] was 3.5 µM. For the same compound, the TGI [14] was 28.2 µM, the Activity (REH [15]) was “Dose-dependent effect” and the Activity (K562) was “Dose-dependent effect”. For the same compound, the Activity (NALM-6) was “Dose-dependent effect”, the Activity (REH [16]) was “tde” and the Activity (REH [17]) was “Active”. The Activity (REH [18]) was “Active”, the Activity (HEK293 [19]) was “Non-toxic” and the Activity (REH [20]) was “Active”. The Activity (HEK293 [21]) was “Non-toxic”, the Activity (REH [22]) was “Dose-dependent effect” and the Activity (REH [23]) was “Dose-dependent effect”. The Activity [24] was “Dose-dependent effect”, the Activity [25] was “Dose-dependent effect” and the Activity [26] was “Dose-dependent effect”. For the same compound, the Activity (REH [27]) was 43.03%, the viability at 1 µM (REH [28]) was 5.23% and the Activity (REH [29]) was “Dose-dependent effect”. The Activity (REH [30]) was 0.09%, the Activity (REH [31]) was 0.06% and the Activity (REH [32]) was 0.42%.

Reference: ChEMBL document CHEMBL3352816, “Synthesis and antiproliferative activity of imidazo[2,1-b][1,3,4]thiadiazole derivatives” (Bioorg Med Chem Lett, 2014)
